The text below walks through data of ChEMBL document CHEMBL1122155, “Synthesis and biological evaluation of novel pyrimidine nucleoside analogues of 1,4-oxathiane, 1,4-dithiane, and 1,4-dioxane” (1982).

“And” between values parts separate entries of the source, which are not always exact repeats. Equal values may be shown once. A value given as a limit tells only on which side of the number the result lay.

For one assay, the system named is MDAY-D2. Nature of the assay: In vitro antitumor activity (tumor cell growth inhibition) against MDAY-D2 cells. The format is functional, Mus musculus. The method, boiled down: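 MDAY-D2 cells in Alpha MEM with 10% fetal calf serum, penicillin and streptomycin. Seeded at 10^3–10^4 cells/mL. Next day, compound dissolved in Me2SO and diluted in medium was added (final 0.5% Me2SO), with duplicate wells per concentration. Coulter counts after 5–6 days, before controls reached maximal density. ID50 was read from log-log plots of concentration vs cell number, with controls as 100%.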

In assay [1] the test system is L1210. Nature of the assay: In vitro antitumor activity against mouse […] leukemia L1210 cells. The format is functional. The method, boiled down:
(§1)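 L1210 and K-562 cells grown in RPMI 1640 with 10% fetal calf serum plus penicillin/streptomycin. Suspensions of 10^3–10^4 cells/mL were plated, and compound (Me2SO stock diluted in medium) was added the following day. Final Me2SO was 0.5%, with two wells per concentration. Cells were counted by Coulter counter at 5–6 days. ID50 was taken from log-log concentration vs cell number plots, with untreated controls as 100%.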

For assay [2], the system named is K562. Nature of the assay: In vitro antitumor activity against human erythroleukemia K-562 cells. It counts as functional. The method, boiled down: as §1
The subject of assay [3] is K562. Nature of the assay: In vitro antitumor activity (tumor cell growth inhibition) against human erythroleukemia K-562 cells. The format is functional. The method, boiled down: as §1
The test system of assay [4] is K562. The assay can be described thus: In vitro antitumor activity (tumor cell growth inhibition) against human erythroleukemia K-562. The format is functional. The method, boiled down:
as §1

In assay [5] the test system is L1210. Nature of the assay: In vitro antitumor activity (tumor cell growth inhibition) against mouse […] leukemia L1210. It counts as functional. The essentials:
as §1

Assay [6] deals with L1210. Nature of the assay: In vitro antitumor activity against mouse […] leukemia L1210. The format is functional. The method, boiled down: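 L1210 cells in RPMI 1640 with 10% fetal calf serum and penicillin/streptomycin were seeded at 10^3-10^4 cells/mL. Compounds were dissolved in Me2SO, diluted in medium, and added the next day (final 0.5% Me2SO, matching controls), in duplicate wells. After 5-6 days, before controls peaked, cells were Coulter-counted. ID50 was read from log-log concentration vs cell-number plots, with controls as 100%.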

For `O=c1[nH]c(=O)n(C2COCCS2)cc1F` (stereo not drawn), the ID50 is 4600 µM in the assay on MDAY-D2; more than 1060 µM with L1210 [1]; >1.06 mM l-1 and >1.05 mM l-1 in the assay on K562 [2].
Take `O=c1ccn(C2CSCCS2)c(=O)[nH]1` (stereo not drawn): the ID50 with L1210 [1] was 240 µM; in the assay on K562 [2], more than 1050 µM.
In the case of `O=c1[nH]c(=O)n(C2COCCO2)cc1F` (stereo not drawn), the ID50 was more than 1000 µM with MDAY-D2; more than 970 µM in the assay with L1210 [1]; >1.09 mM l-1 and >0.97 mM l-1 with K562 [2].
Turning to `O=c1[nH]c(=O)n(C2CSCCS2)cc1F` (stereo not drawn), the ID50 in the assay on MDAY-D2 is 500 µM; with L1210 [1], 0.65 mM l-1 and 0.23 mM l-1; in the assay with K562 [2] it was more than 1020 µM.
In the case of `O=c1[nH]c(=O)n(C2COCC[S+]2[O-])cc1F` (stereo not drawn), the values for the ID50 in the assay on K562 [3] and in the assay with K562 [2] were more than 990 µM and more than 1010 µM, respectively.
Consider `O=c1[nH]c(=O)n(C2CSCCO2)cc1F` (stereo not drawn), for which the ID50 is 1400 µM in the assay with MDAY-D2; more than 1010 µM with L1210 [1]; >1 mM l-1 and 0.46 mM l-1 in the assay on K562 [2].
On to `O=c1[nH]c(=O)n(C2=COCCS2)cc1F`, for which the values for the ID50 in the assay on K562 [4] and in the assay on L1210 [5] were 380 µM and 20 µM, respectively.
Consider `Cc1cn(C2CSCCS2)c(=O)[nH]c1=O` (stereo not drawn), for which the ID50 in the assay with L1210 [1] is 0.23 mM l-1 and 0.21 mM l-1; with K562 [2] it was 670 µM.
In the case of `O=c1[nH]cc(F)c(=O)[nH]1` [FLUOROURACIL], the ID50 was 0.2 µM with MDAY-D2; 0.0023 mM l-1 and 0.0046 mM l-1 in the assay on K562 [2].
With `O=c1[nH]c(=O)n(C2CCCO2)cc1F` (stereo not drawn) [TEGAFUR], the ID50 in the assay on L1210 [6] was found to be 8.4 µM.
